In ChEMBL document CHEMBL2157889, “Design, synthesis and biological evaluation of heterocyclic azoles derivatives containing pyrazine moiety as potential telomerase inhibitors” (Bioorg Med Chem, 2012) one finds Activity, IC50 and viability data, which are given here for 1 compound.

SMILES strings stand for the structures.

Test [1] relates to HepG2. Put plainly: Induction of apoptosis in human HepG2 cells assessed as necrotic cells at 0.5 uM after 24 hrs by annexin VeFITC/PI-based flow cytometry (reference value: 0.7 %). The class given is functional. (Flow cytometry measures light scatter and fluorescence of single cells or particles in a stream.)
Test [2] can be described thus: Antiproliferative activity against human SW1116 cells after 48 hrs by MTT method. The class given is functional, cell-based. To be noted: SW 1116, 48 h. (In general: Formazan colour is commonly taken as a measure of viable cells.)
The subject of test [3] is HepG2. Kind of test: Induction of apoptosis in human HepG2 cells assessed as necrotic cells at 2 uM after 24 hrs by annexin VeFITC/PI-based flow cytometry (reference value: 0.7 %). The test is classed as functional.
The next test concerns BGC-823. Kind of test: Antiproliferative activity against human BGC823 cells after 48 hrs by MTT method. To be noted: BGC-823, 48 h. The class given is functional, cell-based. A digest of the protocol: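 MTT assay. Cells were seeded at 10⁴ per well and held 24 h at 37 °C with 5% CO₂. […] After 48 h, 5 mg/mL MTT in PBS was added for 4 h. Formazan was dissolved in DMSO and absorbance read at 490 nm.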

For test [4], the system named is HepG2. Put plainly: Induction of apoptosis in human HepG2 cells assessed as viable cells at 0.25 uM after 24 hrs by annexin VeFITC/PI-based flow cytometry (reference value: 89.18 %). Conditions: HepG2, 24 h, read-out: Activity. The class given is functional.
The subject of test [5] is HepG2. Kind of test: Induction of apoptosis in human HepG2 cells assessed as late apoptotic cells at 1 uM after 24 hrs by annexin VeFITC/PI-based flow cytometry (reference value: 6.84 %). The class given is functional.
For the next test, the system named is HeLa. Put plainly: Antiproliferative activity against human HeLa cells after 48 hrs by MTT method. The test is classed as functional, cell-based.
Test [6] relates to HepG2. Kind of test: Induction of apoptosis in human HepG2 cells assessed as late apoptotic cells at 0.5 uM after 24 hrs by annexin VeFITC/PI-based flow cytometry (reference value: 6.84 %). The class given is functional.
For test [7], the system named is HepG2. Kind of test: Induction of apoptosis in human HepG2 cells assessed as late apoptotic cells at 0.25 uM after 24 hrs by annexin VeFITC/PI-based flow cytometry (reference value: 6.84 %). The class given is functional.
Test [8] addresses Telomerase reverse transcriptase (Homo sapiens, UniProt O14746). Kind of test: Inhibition of telomerase in human HepG2 cells after 24 hrs by TRAP-PCR-ELISA assay. The test is classed as cell-based. A digest of the protocol:
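Cells in serum/penicillin/streptomycin medium (37 °C, 5% CO₂) were seeded at 5×10⁴ per T25 flask and allowed to adhere. After 24 h treatment, cells were lysed in RIPA buffer on ice for 30 min and spun at 12,000 g for 20 min at 4 °C. For the kit-based TRAP-PCR-ELISA, PCR ran 94 °C 120 s, then 35 cycles of 94/50/72 °C. Product was hybridised to a DIG probe, captured via biotin-streptavidin, detected with peroxidase anti-DIG, and read at 490 nm.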
(In an ELISA, binding on a coated surface is turned into a signal by an enzyme label.)

The subject of test [9] is HepG2. Kind of test: Induction of apoptosis in human HepG2 cells assessed as early apoptotic cells at 0.25 uM after 24 hrs by annexin VeFITC/PI-based flow cytometry (reference value: 3.28 %). The test is classed as functional.
Test [10] has as its system HepG2. Kind of test: Induction of apoptosis in human HepG2 cells assessed as viable cells at 0.5 uM after 24 hrs by annexin VeFITC/PI-based flow cytometry (reference value: 89.18 %). The class given is functional. To be noted: HepG2, 24 h, read-out: Activity.
Test [11] has as its system HepG2. Put plainly: Induction of apoptosis in human HepG2 cells after 24 hrs by annexin VeFITC/PI-based flow cytometry. The class given is functional, cell-based.
The test system of test [12] is HepG2. Kind of test: Induction of apoptosis in human HepG2 cells assessed as early apoptotic cells at 2 uM after 24 hrs by annexin VeFITC/PI-based flow cytometry (reference value: 3.28 %). The class given is functional.
The subject of test [13] is HepG2. Kind of test: Induction of apoptosis in human HepG2 cells assessed as late apoptotic cells at 2 uM after 24 hrs by annexin VeFITC/PI-based flow cytometry (reference value: 6.84 %). The class given is functional.
Test [14] deals with HepG2. Kind of test: Induction of apoptosis in human HepG2 cells assessed as viable cells at 1 uM after 24 hrs by annexin VeFITC/PI-based flow cytometry (reference value: 89.18 %). Conditions: HepG2, 24 h, read-out: Activity. The test is classed as functional.
The subject of test [15] is HepG2. Put plainly: Induction of apoptosis in human HepG2 cells assessed as necrotic cells at 0.25 uM after 24 hrs by annexin VeFITC/PI-based flow cytometry (reference value: 0.7 %). The class given is functional.
Test [16] deals with HepG2. Put plainly: Induction of apoptosis in human HepG2 cells assessed as viable cells at 2 uM after 24 hrs by annexin VeFITC/PI-based flow cytometry (reference value: 89.18 %). The test is classed as functional. To be noted: HepG2, 24 h, read-out: Activity.
The test system of test [17] is HepG2. Put plainly: Induction of apoptosis in human HepG2 cells assessed as early apoptotic cells at 1 uM after 24 hrs by annexin VeFITC/PI-based flow cytometry (reference value: 3.28 %). The class given is functional.
In test [18] the test system is HepG2. Put plainly: Induction of apoptosis in human HepG2 cells assessed as necrotic cells at 1 uM after 24 hrs by annexin VeFITC/PI-based flow cytometry (reference value: 0.7 %). The test is classed as functional.
For test [19], the system named is HepG2. Put plainly: Induction of apoptosis in human HepG2 cells assessed as early apoptotic cells at 0.5 uM after 24 hrs by annexin VeFITC/PI-based flow cytometry (reference value: 3.28 %). The class given is functional.
The test system of test [20] is HepG2. Put plainly: Antiproliferative activity against human HepG2 cells after 48 hrs by MTT method. The class given is functional, cell-based. Conditions: HepG2, 48 h.

Sequence of Telomerase reverse transcriptase (O14746 whole entry): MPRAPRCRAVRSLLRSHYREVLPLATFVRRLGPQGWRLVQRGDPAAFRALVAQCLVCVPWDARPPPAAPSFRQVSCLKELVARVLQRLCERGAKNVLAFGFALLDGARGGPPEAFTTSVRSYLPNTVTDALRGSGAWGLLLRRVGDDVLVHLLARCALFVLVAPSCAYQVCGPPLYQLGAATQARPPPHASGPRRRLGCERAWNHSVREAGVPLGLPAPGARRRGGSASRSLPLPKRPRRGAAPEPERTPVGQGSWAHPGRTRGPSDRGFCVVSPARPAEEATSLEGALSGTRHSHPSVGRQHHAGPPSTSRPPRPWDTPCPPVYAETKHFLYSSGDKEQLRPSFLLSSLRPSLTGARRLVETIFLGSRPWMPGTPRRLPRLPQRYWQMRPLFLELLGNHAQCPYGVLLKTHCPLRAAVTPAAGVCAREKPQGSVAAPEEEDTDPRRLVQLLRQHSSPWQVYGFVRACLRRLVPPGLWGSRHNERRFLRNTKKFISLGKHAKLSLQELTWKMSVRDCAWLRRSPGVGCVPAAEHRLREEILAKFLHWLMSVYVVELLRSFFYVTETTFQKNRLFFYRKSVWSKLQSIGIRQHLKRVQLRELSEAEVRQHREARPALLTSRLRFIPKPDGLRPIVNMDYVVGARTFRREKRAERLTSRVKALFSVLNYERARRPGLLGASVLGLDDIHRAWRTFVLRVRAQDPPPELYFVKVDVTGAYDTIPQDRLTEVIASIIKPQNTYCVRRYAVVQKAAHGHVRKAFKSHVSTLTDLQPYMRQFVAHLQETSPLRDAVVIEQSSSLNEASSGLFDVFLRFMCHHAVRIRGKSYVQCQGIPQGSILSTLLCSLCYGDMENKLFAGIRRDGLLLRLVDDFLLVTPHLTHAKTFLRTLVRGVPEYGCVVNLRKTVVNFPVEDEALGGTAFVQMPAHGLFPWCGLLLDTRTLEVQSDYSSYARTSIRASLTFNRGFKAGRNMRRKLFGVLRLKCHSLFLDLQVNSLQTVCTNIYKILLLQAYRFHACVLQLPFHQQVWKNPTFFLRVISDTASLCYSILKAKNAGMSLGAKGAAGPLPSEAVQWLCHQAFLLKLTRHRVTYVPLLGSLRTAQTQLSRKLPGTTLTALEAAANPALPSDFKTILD

For `Brc1ccc(CSc2nnc(-c3cnccn3)s2)cc1`, the Activity in the test on HepG2 [1] is given as 3.62%; with HepG2 [3] it was 2.82%; in the test with HepG2 [5], 30.6%; with HepG2 [6] it was 24.02%; in the test on HepG2 [7] it was 8.62%; with HepG2 [9], 4.36%. Also, the Activity entry in the test on HepG2 [11] is “Dose-dependent effect”; in the test with HepG2 [12], 17.54%; in the test on HepG2 [13] it was 35.16%; in the test with HepG2 [15] it was 1.72%; with HepG2 [17], 14.96%; in the test on HepG2 [18] it was 4.18%. For the same compound, the Activity in the test with HepG2 [19] is given as 11.48%. Also, the IC50 (commonly the concentration that gives 50% inhibition) in [2] is 1.47 µM; in the test with BGC-823 it was 25.2 µM; with HeLa, 12.4 µM; in test [8], 1.24 µM; in the test with HepG2 [20] it was 0.78 µM. Further, in the test with HepG2 [4], the viability at 0.25 µM was 85.3%. In addition, in the test on HepG2 [10], the viability at 0.5 µM turned out to be 60.9%. For the same compound, the viability at 1 µM in the test with HepG2 [14] amounted to 50.3%. Besides, the viability at 2 µM with HepG2 [16] came to 44.5%.
